Screens deposited in PubChem by SRMLSC.
The full list was thinned out, with hits kept by preference.
H69AR growth 86K = blocks growth of human H69AR lung tumor cells; H69AR lung tumor viability, ATP luminescence, 72 h; stronger effect = lower value; viability, % at 10 µM; hit rate 6% among 85,000; AID 598;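 active means viability at or below 40%; inactive means viability above 40%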;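 further: multidrug resistant small cell line overexpressing MRP-1 efflux transporter; 100% = mean luminescence of untreated control wells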
bCat KO growth = beta-catenin-lacking colon tumor cell growth suppression; hit rate 1.5% among 140,000; viability, % at 10 µM; HCT116 beta-catenin knockout viability, CellTiter-Glo, 60 h; stronger effect = lower value;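 active means viability at or under a set limit, the compound median less 4 SD, cut at about 6% in these data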;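 further: 0% = Hyamine 1622 control at 20 µM and 100% = untreated cell control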
HCT116 PTEN-null = suppresses growth of cells with PTEN deletion; HCT116 PTEN-null viability, CellTiter-Glo, 60 h; stronger effect = lower value; viability, % at 10 µM; hit rate 1.2% among 140,000; AID 827;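 active means viability at or below a set limit, 4 SD under the median of all tested compounds, cut at about 3.7% in these data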;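 further: PTEN knockout HCT116 line with beta catenin targeted HCT116 as companion control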
Lung fibro prol = blocks proliferation of human lung fibroblasts. LL 47 human lung fibroblast viability, ATP luminescence; stronger effect = lower value. viability, % at 10 µM. hit rate 1.1% among 85,000. AID 719;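 active means viability at or below 50% in the single dose screen; inactive means viability above 50%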;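 further: compound exposure lasted 72 h before the ATP readout; 100% = median luminescence of untreated cell-only wells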
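Signal: luminescent ATP detection, CellTiter-Glo; assay system: LL 47 human lung fibroblasts; input: 1,150 cells/well; incubation: overnight cell rest, 72 h compound treatment at 37 °C; measure: % viability versus median cells-only luminescence; medium: IMEM growth medium with 15% fetal bovine serum; dosing: compound addition at 0.1% DMSO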
HUVEC prolif 384 = human endothelial cell proliferation inhibition | HUVEC proliferation, CellTiter-Glo luminescence, 72 h; stronger effect = lower value | viability, % at 10 µM (by protocol) | hit rate 1.1% among 86,000 | AID 648;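 active means viability at or below 30%; inactive means viability above 30%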;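 further: 100% = median luminescence of DMSO-only cell control wells on each plate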
* marks the source's active call; other numbers are inactive results; nt = no result given.

SMILES	H69AR growth 86K	bCat KO growth	HCT116 PTEN-null	Lung fibro prol	HUVEC prolif 384
OC(COC(c1ccc(Cl)cc1)c1ccc(Cl)cc1)CN1CCc2ccccc2C1 (configuration not stated)	nt	62	56	nt	nt
Cc1sc2ncnc(NCC(c3ccco3)N3CCCC3)c2c1C (configuration not stated)	36*	31	41	89	75
Cc1cccnc1NC(=O)c1c(O)c2ccccc2n(C)c1=O	5.4*	89	97	94	115
Cc1ccccc1C(=O)c1cccn1CC(=O)NCCN1CCN(c2cccc(C)c2C)CC1	5.2*	4.3*	7	73	6.1*
N/C(=N\OC(=O)COc1ccc2ccccc2c1)c1cccnc1	nt	78	68	nt	nt
CCc1nc(N2CCCCC2C)c2oc3ccccc3c2n1 (configuration not stated)	22*	26	34	68	44
N=c1n(Cc2ccccc2)c2ccccc2n1CC(O)c1ccccc1 (configuration not stated)	38*	37	48	88	89
CCNc1ccc(Br)cc(C(=O)/C=C/c2ccc(Cl)cc2Cl)c1=O	0.4*	2.5*	2.2*	92	21*
CCOC(=O)CSc1nc2cc(OCC)ccc2cc1C#N	31*	92	87	102	63
CCOC(=O)C1=C(C)N=c2s/c(=C3/C(=O)Nc4ccccc43)c(=O)n2C1c1ccc(C)cc1 (configuration not stated)	1.8*	106	91	88	3.2*
Cc1ccc(NC(=O)C(=O)NCc2ccc(/C=N/NC(=O)c3c(C)nc4ccccn34)o2)cc1	nt	89	88	nt	nt
CCOc1ccc(NC(=O)N[C@@H](CCSC)C(=O)OC)cc1	91	95	101	106	102
O=C(c1cccc(F)c1)N1CCN(c2cccc(Cl)c2)CC1	18*	23	24	72	65
O=C1c2ccccc2C(=O)N1n1cccc1	nt	97	94	nt	nt
CCN(CC)CC(=O)Nc1ccc(-c2nc3cc(NC(=O)CN(CC)CC)ccc3o2)cc1	61	8	7	44*	106
CCN(C(=O)c1cnc(N2CCN(c3ncccn3)CC2)c2ccccc12)c1cccc(Cl)c1	20*	4.0*	5	76	51
Fc1ccc(Br)cc1C1C=C(c2ccc(Br)s2)Nc2ncnn21 (configuration not stated)	29*	90	88	56	52
O=C(CC1N=C2c3ccccc3N=C(SCc3ccc(F)cc3)N2C1=O)NCc1ccco1 (configuration not stated)	38*	79	77	93	64
CCOC(=O)c1cc(-c2ccc(C)cc2)n(CCC(=O)N2CCN(c3ccccn3)CC2)c1C	nt	59	63	nt	nt
COCc1[nH]nc2c1C(c1ccc(OC)c(OC)c1)C(C#N)=C(N)O2 (configuration not stated)	86	102	104	103	95
CCOc1ccccc1C1CC(=O)Nc2cc3c(cc21)OCCO3 (configuration not stated)	30*	17	16	61	51
CC(C)(C)S(=O)(=O)c1cnc2c(-c3ccc(F)cc3)cnn2c1N	nt	59	63	nt	nt
O=C(c1ccco1)N1CCN(C(c2ccccc2)c2nnnn2C2CCCC2)CC1 (configuration not stated)	91	90	89	101	108
COc1ccc(/C(O)=C2\C(=O)C(=O)N(c3cc(C)on3)C2c2cccc(OC)c2OC)cc1C (configuration not stated)	74	99	101	96	88
C/C=C/CSc1nc2c(c(=O)[nH]c(=O)n2C)n1Cc1ccc(C)cc1	18*	52	64	94	81
SMILES	H69AR growth 86K	bCat KO growth	HCT116 PTEN-null	Lung fibro prol	HUVEC prolif 384
O=c1nc(-c2ccccc2)n(-c2ccccc2)[nH]1	nt	99	92	nt	nt
O=C(NCCN1CCOCC1)c1cc(=O)[nH]c2ccc(Br)cc12	89	94	84	104	89
CC1=C/C(=N\OS(=O)(=O)c2ccccc2)C(C(C)C)=CC1=O	nt	1.5*	1.5*	nt	nt
Cc1cc(C)c2c(n1)nn1c(N3CCN(c4ccccc4C)CC3)cc(C)nc21	37*	nt	nt	92	66
C=CCn1c(=O)c2ccccc2n2c(SCc3c(C(=O)OCC)oc4ccccc34)nnc12	77	nt	nt	99	97
CC1=CC(C)(C)Nc2ccc(OC(=O)CCN3C(=O)c4ccccc4C3=O)cc21	nt	1.2*	1.5*	nt	nt
CCn1c(N)c(C(=O)NC)sc1=S	20*	55	61	97	95
O=C(/C=C(/c1ccc(Cl)cc1)n1cncn1)c1ccccc1	nt	92	92	nt	nt
CCOC(=O)N1CCN(c2c(NCC3CCN(Cc4cccc(C)c4)CC3)c(=O)c2=O)CC1	100	94	95	98	126
CC(C)(C)C(=O)NC(NC(=O)C(C)(C)C)c1ccc([N+](=O)[O-])cc1	nt	95	98	nt	nt
CCOC(=O)c1c(NC(=O)c2cc(C(C)C)on2)sc(C(C)=O)c1C	66	18	40	99	59
CC(C)C1C(C#N)=C(N)Oc2n[nH]c(-c3ccc4ccccc4c3)c21 (configuration not stated)	16*	25	25	62	40
CN(C)CCNc1oc(COc2ccc(-c3ccccc3)cc2)nc1C#N	15*	88	75	45*	40
Cc1ccc(-n2c(SCc3cn4ccsc4n3)nc3ccccc3c2=O)cc1	83	85	77	100	91
CCSc1ncnc2c1oc1ccccc12	87	107	108	99	94
COc1ccc(-c2cc(C(=O)Nc3cc(C)n(Cc4ccc(Cl)cc4)n3)no2)cc1OC	14*	78	70	106	46
CN1CCN(C2=C(Cl)C(=O)C(c3cnc(N4CCCCC4)s3)=C(Cl)C2=O)CC1	1.6*	1.7*	1.6*	5.8*	70
CCOC(=O)c1ccc(Nc2ncnc3ccc(C)cc23)cc1	84	90	89	115	61
CCOc1ccc(OCC)c(-c2c(=O)n(OCc3ccc(C(C)(C)C)cc3)c3ccccc3[n+]2[O-])c1	nt	74	72	nt	nt
CN(C)c1ccc(-c2nnn(CC(=O)N3c4ccccc4CCc4ccccc43)n2)cc1	39*	79	87	99	94
Cn1c(Cn2cnc3ccccc32)nnc1SCC(=O)CC(=O)Nc1ccccc1	104	94	89	100	91
Cc1ccc2c(c1)c1cccc3c1n2CCN3CCC(N)=O	95	73	61	86	21*
COc1ccc(-c2cc(-c3cccs3)c(C#N)c(SCC(=O)NCc3ccccc3OC)n2)cc1	11*	10	6	49*	45
Cc1nnc(SCc2ccccc2)nc1/C=C/NOCc1ccc(Cl)cc1Cl	2.3*	92	84	91	72
Cc1ccc(C)c(C(=O)COc2ccccc2[N+](=O)[O-])c1	nt	1.9*	1.6*	nt	nt
Cc1ccc(-c2[nH]nc(N)c2N=Nc2cccc(Cl)c2C)cc1	nt	12	8	nt	nt
CCCn1c(N2CCN(CC(=O)c3c(C)n(C)c4ccc(OC)cc34)CC2)nc2c1c(=O)[nH]c(=O)n2C	33*	15	18	41*	97
Cc1noc(C)c1C(=O)N1CCc2ccccc21	90	113	108	95	97
CCN(CC)S(=O)(=O)c1ccc2c(c1)nc(CCC(=O)Nc1ccc3c(c1)OCO3)n2CC	nt	89	83	nt	nt
